{"data": "Assay results gathered from unrelated publications", "note": "Protocols differ between the studies behind these lines."}
{"Compound": "CCN1CCN(Cc2ccc(NC(=O)c3ccc(C)c(NC(=O)c4cncc(-c5cccs5)c4)c3)cc2C(F)(F)F)CC1", "host": "mouse", "medium": "plasma", "route": "intraperitoneal", "dose": "10 mg/kg", "notes": "single dose", "Cmax": "488 ng/mL"}
{"Compound": "Cc1c(C(=O)O)ccc2c3n(nc12)[C@@H]1[C@H](C3)N(CC2CC2)[C@@]2(C(=O)Nc3cc(Cl)ccc32)[C@H]1c1cccc(Cl)c1F", "host": "female mouse", "medium": "plasma", "route": "oral", "dose": "5 mg/kg", "Cmax": "7400 nM"}
{"Compound": "O=C1CCN2C(=O)c3ccccc3C2C(=O)Nc2ccccc21 (centres unmarked)", "host": "male Swiss mouse", "medium": "plasma", "route": "oral", "dose": "100 mg/kg", "Cmax": "617 nM"}
{"Compound": "O=C(COc1ccc(N2C(=O)[C@@H]3[C@@H]4C=C[C@@H]([C@H]5C[C@@H]45)[C@@H]3C2=O)cc1)c1cc(Cl)cc(Cl)c1", "host": "mouse", "medium": "brain", "route": "oral", "dose": "20 mg/kg", "Cmax": "5000 nM"}
{"Compound": "CC(=O)O[C@@]12CO[C@@H]1C[C@H](O)[C@@]1(C)C(=O)[C@H](O)C3=C(C)[C@@H](OC(=O)[C@H](O)[C@@H](NC(=O)OC(C)(C)C)c4ccccc4)C[C@@](O)([C@@H](OC(=O)c4ccccc4)[C@H]21)C3(C)C", "host": "male Kunming mouse", "medium": "plasma", "route": "oral", "dose": "20 mg/kg", "Cmax": "4.1 ng/mL"}
{"Compound": "Nc1ncn([C@H]2C[C@H](O)[C@@H](CO)O2)c(=O)n1", "host": "female C57BL/6 mouse", "medium": "plasma", "route": "oral", "dose": "0.4 mg/kg", "Cmax": "118 ng/mL"}
{"Compound": "O=C(ONc1nc2nonc2nc1Nc1ccccc1F)c1ccc(OC(F)(F)F)cc1", "host": "male C57BL/6 mouse", "medium": "plasma", "route": "oral", "dose": "10 mg/kg", "Cmax": "1.9 nM"}
{"Compound": "C=CS(=O)(=O)c1ccc(Nc2nc(OCC3CCCCC3)c3nc[nH]c3n2)cc1", "host": "male BALB/c mouse", "medium": "plasma", "route": "intraperitoneal", "dose": "20 mg/kg", "notes": "single dose", "Cmax": "190 ng/mL"}
